Experimental data gathered from unrelated publications.
Lines come from different studies, so protocols differ.
Target: Interferon-induced, double-stranded RNA-activated protein kinase (EIF2AK2, Homo sapiens, UniProt P19525)

Cc1cnc(Nc2ccc(C(=O)N3CCC(N4CCCC4)CC3)cc2)nc1-c1cc2ccccc2s1  remaining binding (binding; competition with immobilised ligand; 1 µM): 7%
O=c1nc(-c2ccccn2)sc2ccccc12  remaining binding (binding; competition with immobilised ligand; 1 µM): 100%
c1cncc(-c2cccc(Nc3nccc(NC4CCCCC4)n3)c2)c1  remaining binding (binding; competition with immobilised ligand; 10 µM): 100%
CN(C)C(=O)Cn1cc(-c2nc(C3(c4ccc(-c5cnc(N)nc5)cc4)CC3)no2)cn1  remaining binding (cell-free assay; competition with immobilised ligand; 1 µM): 100%
O=C(NCCCN1CCOCC1)c1ccc(Nc2nccc(-c3cc4ccccc4s3)n2)cc1  remaining binding (binding; competition with immobilised ligand; 1 µM): 64%
CN(C)c1nccc(-c2cnn3ncccc23)n1  remaining binding (binding; 1 µM): 100%
CC(=O)C1=C(C)N(c2cccc(C(F)(F)F)c2)C(=O)N[C@@H]1c1ccc(C#N)nc1  remaining binding (cell-free assay; competition with immobilised ligand; 1 µM): 83.4%
Cc1cnn2ncc(-c3ccnc(N(C)C)n3)c2c1  remaining binding (binding; 1 µM): 100%
CN1CCN(c2cnc3c(C4CCN(C(=O)c5ccc(OC(F)(F)F)cc5N)CC4)ncnc3c2)CC1  remaining binding (cell-free assay; competition with immobilised ligand; 1 µM): 85%
c1cnn2ncc(-c3ccnc(N4CCC45COC5)n3)c2c1  remaining binding (binding; 1 µM): 100%
O=C(c1ccc(Nc2ncc(Cl)c(-c3cc4ccccc4s3)n2)cc1)N1CCC(N2CCCC2)CC1  remaining binding (binding; competition with immobilised ligand; 1 µM): 22%
F[C@@H]1CCN(c2nccc(-c3cnn4ncccc34)n2)C1  remaining binding (binding; 1 µM): 100%
O=C(NCC1CCOCC1)c1n[nH]cc1NC(=O)c1c(F)cccc1F  remaining binding (binding; competition with immobilised ligand; 1 µM): 100%
CCN1CCN(Cc2ccc(C(=O)Nc3ccc(C)c(Oc4ccc5c(c4)CC(=O)N5)c3)cc2C(F)(F)F)CC1  remaining binding (binding; competition with immobilised ligand; 1 µM): 96%
COc1cnc(Nc2cccc(S(N)(=O)=O)c2)nc1N1CCN(c2ccccc2)CC1  remaining binding (binding; competition with immobilised ligand; 1 µM): 97%
CS(=O)(=O)N1CCCC(NC(=O)[C@H](CCC2CCCCC2)NC(=O)c2ccc(CNC(=O)c3cnc4ccccn34)cc2)C1 (some centres unmarked)  remaining binding (cell-free assay; competition with immobilised ligand; 0.1 µM): 47%
N[C@H]1CCN(c2nccc(-c3cnn4ncccc34)n2)C1  remaining binding (binding; 1 µM): 100%
CC(=O)N1CCC(c2ccc(C(=O)NC(=N)N)cc2C(F)(F)F)CC1  remaining binding (cell-free assay; competition with immobilised ligand; 1 µM): 100%
Nc1ncc2c(n1)-c1c([nH]c3ccc(C#CC4CC4)cc13)CCCC2  remaining binding (binding; competition with immobilised ligand; 1 µM): 100%
COc1ccnn2ncc(-c3ccnc(N(C)C)n3)c12  remaining binding (binding; 1 µM): 100%
